Experimental data reported in PMC6392825 (ChemistryOpen, 2019).
Values after ≈ are worked out from the molar mass of the structure shown.

Tests used:
HepG2 [1] = experiment: Cytotoxicity, mitochondrial activity; assay type: cell-based; settings: Homo sapiens, HepG2, 72 h, read-out: IC50 MTT
Procedure, shortened: (§1)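 Seeded at 20000 cells/well in DMEM and grown 24 h at 37 °C, 10% CO2. Medium was then replaced with serum-free medium holding test compound (25 mM DMSO stock) at various concentrations for 72 h, in triplicate; doxorubicin was the positive control. MTT (5 mg/mL stock in PBS) added for 2 h, formazan dissolved in DMSO, A570. IC50 derived from % surviving cells, reported as mean ± SD combined with SRB data.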

[2] = Chemical antioxidant capacity, FRAP assay
EA.hy926 [3] = experiment: Cell growth inhibition, protein content; assay type: cell-based; settings: Homo sapiens, EA.hy 926, 72 h, read-out: IC50 SRB
Procedure, shortened: (§2)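 Cell lines from ATCC, grown in DMEM+glutamax with 1% NEAA, 1% P/S and 10% FBS at 37 °C, 10% CO2. Seeded at 20000 cells/well for 24 h, then exposed to test compound (25 mM DMSO stock) for three days. Fixed with cold TCA for 1 h at 4 °C, stained 30 min with 0.4% SRB in 1% acetic acid, dissolved in 10 mM Tris, A490. Triplicate; IC50 given as mean ± SD combined with MTT data (n ≥ 3).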

HepG2 [4] = experiment: Cell growth inhibition, protein content; assay type: cell-based; settings: Homo sapiens, HepG2, 72 h, read-out: IC50 SRB
Procedure, shortened: as §2

Caco‐2 [5] = experiment: Cytotoxicity, mitochondrial activity; assay type: cell-based; settings: Homo sapiens, Caco-2, 72 h, read-out: IC50 MTT
Procedure, shortened: as §1

HepG2 [6] = experiment: Intracellular ROS assay; assay type: cell-based; settings: for activity at 1 µM / activity at 10 µM: Homo sapiens, HepG2, read-out: Intracellular ROS, percentage compared to the untreated control cells (ROS/SRB)
Procedure, shortened: (§3)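 Cells seeded at 20000/well and grown 24 h at 37 °C, 10% CO2, then treated with test compound at 10 and 1 μM in serum-free medium. NAC and doxorubicin served as controls. After a PBS wash, cells were loaded with 20 μM DCFH-DA for 30 min, washed, and held 1 h in phenol red-free DMEM. Fluorescence read at ex 485/em 535 nm and normalized to SRB in the same well. Reported as % of untreated control, n ≥ 3, two-tailed t-test with unequal variances.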

Caco‐2 [7] = experiment: Intracellular ROS assay; assay type: cell-based; settings: for activity at 1 µM / activity at 10 µM: Homo sapiens, Caco-2, read-out: Intracellular ROS, percentage compared to the untreated control cells (ROS/SRB); for change of intracellular ROS in words: Caco‐2, vs untreated control, 10 and 1 μM
Procedure, shortened: as §3

HT‐29 [8] = experiment: Cytotoxicity, mitochondrial activity; assay type: cell-based; settings: Homo sapiens, HT-29, 72 h, read-out: IC50 MTT
Procedure, shortened: as §1

Caco‐2 [9] = experiment: Cell growth inhibition, protein content; assay type: cell-based; settings: Homo sapiens, Caco-2, 72 h, read-out: IC50 SRB
Procedure, shortened: as §2

EA.hy926 [10] = experiment: Cytotoxicity, mitochondrial activity; assay type: cell-based; settings: Homo sapiens, EA.hy 926, 72 h, read-out: IC50 MTT
Procedure, shortened: as §1

HT‐29 [11] = experiment: Cell growth inhibition, protein content; assay type: cell-based; settings: Homo sapiens, HT-29, 72 h, read-out: IC50 SRB
Procedure, shortened: as §2

HT‐29 [12] = experiment: Intracellular ROS assay; assay type: cell-based; settings: for activity at 1 µM / activity at 10 µM: Homo sapiens, HT-29, read-out: Intracellular ROS, percentage compared to the untreated control cells (ROS/SRB)
Procedure, shortened: as §3

[13] = Water solubility, shake flask method, 0.1 M phosphate buffer pH 6.8; assay type: physicochemical; settings: 37 °C, pH 6.8, aqueous buffer, thermodynamic from solid
EA.hy926 [14] = experiment: Intracellular ROS assay; assay type: cell-based; settings: for activity at 1 µM / activity at 10 µM: Homo sapiens, EA.hy 926, read-out: Intracellular ROS, percentage compared to the untreated control cells (ROS/SRB)
Procedure, shortened: as §3

CHO‐K1 = experiment: Intracellular ROS assay; assay type: cell-based, Chinese hamster; settings: CHO‐K1, vs untreated control, 10 and 1 μM
Procedure, shortened: as §3

| Compound | IC50 (HepG2 [4]) [µM] | IC50 (Caco‐2 [9]) [µM] | solubility at 90 min [13] [µM] | solubility at 24 h [13] [µM] | IC50 (HepG2 [1]) [µM] | FRAP (Trolox equivalent per μM) [2] [Trolox equivalent per μM] | FRAP (curcumin equivalent per μM) [2] | IC50 (EA.hy926 [3]) [µM] | IC50 (Caco‐2 [5]) [µM] | activity at 1 µM (HepG2 [6]) [%] | activity at 10 µM (HepG2 [6]) [%] | activity at 1 µM (Caco‐2 [7]) [%] | activity at 10 µM (Caco‐2 [7]) [%] | IC50 (HT‐29 [8]) [µM] | IC50 (EA.hy926 [10]) [µM] | IC50 (HT‐29 [11]) [µM] | activity at 1 µM (HT‐29 [12]) [%] | activity at 10 µM (HT‐29 [12]) [%] | activity at 1 µM (EA.hy926 [14]) [%] | activity at 10 µM (EA.hy926 [14]) [%] | further results |
| --- | --- | --- | --- | --- | --- | --- | --- | --- | --- | --- | --- | --- | --- | --- | --- | --- | --- | --- | --- | --- | --- |
| COc1cc(/C=C/C(=O)/C=C(O)/C=C/c2ccnc3ccccc23)ccc1O [3 d, (1E,4Z,6E)‐5‐Hydroxy‐1‐(4‐hydroxy‐3‐methoxyphenyl)‐7‐(quinolin‐4‐yl)hepta‐1,4,6‐triene‐3‐one] | 55.4 ± 0.3 | 40.8 ± 1.6 | 3.6 ± 1.1 (≈ 1.34 µg/mL) | 4.4 ± 1.3 (≈ 1.64 µg/mL) | 44.8 ± 5.5 | 0.20 | 0.20 curcumin equivalent per μM | 60.2 ± 10.4 | 46.3 ± 3.7 | 90.7 ± 7.4 | 99.6 ± 11.7 | 94.2 ± 5 | 108 ± 4.4 | 47 ± 1 | 42.3 ± 1.2 | 47.2 ± 2.2 | 71.3 ± 4.9 | 96.9 ± 8 | 95.6 ± 7 | 132 ± 6.5 |  |
| O=C(/C=C(O)/C=C/c1ccncc1)/C=C/c1c[nH]c2ccccc12 [3 i, (1E,4Z,6E)‐5‐Hydroxy‐1‐(1H‐indol‐3‐yl)‐7‐(pyridin‐4‐yl)hepta‐1,4,6‐trien‐3‐one] | > 75 | 29.8 ± 2.3 | 7.8 ± 0.1 (≈ 2.47 µg/mL) | 7.7 ± 0.6 (≈ 2.44 µg/mL) | 48.5 ± 1.7 | 0.19 | 0.18 curcumin equivalent per μM | > 75 | 47.1 ± 1.6 | 125 ± 12 | 147 ± 12.8 | 101 ± 5.1 | 89.7 ± 8.9 | 42 ± 1 | 34.9 ± 1.3 | 64.2 ± 2.76 | 73.3 ± 7.8 | 73.6 ± 5.3 | 106 ± 10.5 | 119 ± 2.9 |  |
| O=C(/C=C(O)/C=C/c1ccccn1)/C=C/c1c[nH]c2ccccc12 [3 j, (1E,4Z,6E)‐5‐Hydroxy‐1‐(1H‐indol‐3‐yl)‐7‐(pyridin‐2‐yl)hepta‐1,4,6‐trien‐3‐one] | 34 ± 2.8 | 40.2 ± 1.9 | 10.7 ± 0.4 (≈ 3.39 µg/mL) | 7.9 ± 0.2 (≈ 2.5 µg/mL) | 38.9 ± 0.8 | 0.16 | 0.15 curcumin equivalent per μM | 3.7 ± 0.2 | 35.5 ± 0.4 | 92.6 ± 6.5 | 96.6 ± 5.9 | 98.2 ± 2.6 | 84.9 ± 7 | 33.8 ± 3.5 | 1.4 ± 0.2 | 46 ± 3 | 114 ± 15.5 | 102 ± 6.4 | 90.8 ± 2.4 | 111 ± 3.5 |  |
| COc1cc(/C=C/C(=O)CC(=O)/C=C/c2ccc(O)c(OC)c2)ccc1O [Cur, curcumin, reference compound] | 22.1 ± 2.6 | 39.1 ± 0.1 | 2.7 ± 0.1 (≈ 0.995 µg/mL) |  | 25.3 ± 0.9 | 1.00 |  | 58.4 ± 4.2 | 47.6 ± 1.5 | 90.8 ± 12 | 101 ± 8.8 | 131 ± 3.6 | 115 ± 7.2 | 43.4 ± 4.6 | 46.8 ± 0.7 | 52.3 ± 3.8 | 106 ± 8.4 | 86.5 ± 4.5 | 100 ± 7.7 | 97.6 ± 5.7 |  |

The next compounds have a lower IC50 (HepG2 [4]) than those just listed; values first:

| IC50 (HepG2 [4]) [µM] | IC50 (Caco‐2 [9]) [µM] | solubility at 90 min [13] [µM] | solubility at 24 h [13] [µM] | Compound | IC50 (HepG2 [1]) [µM] | FRAP (Trolox equivalent per μM) [2] [Trolox equivalent per μM] | FRAP (curcumin equivalent per μM) [2] | IC50 (EA.hy926 [3]) [µM] | IC50 (Caco‐2 [5]) [µM] | activity at 1 µM (HepG2 [6]) [%] | activity at 10 µM (HepG2 [6]) [%] | activity at 1 µM (Caco‐2 [7]) [%] | activity at 10 µM (Caco‐2 [7]) [%] | IC50 (HT‐29 [8]) [µM] | IC50 (EA.hy926 [10]) [µM] | IC50 (HT‐29 [11]) [µM] | activity at 1 µM (HT‐29 [12]) [%] | activity at 10 µM (HT‐29 [12]) [%] | activity at 1 µM (EA.hy926 [14]) [%] | activity at 10 µM (EA.hy926 [14]) [%] | further results |
| --- | --- | --- | --- | --- | --- | --- | --- | --- | --- | --- | --- | --- | --- | --- | --- | --- | --- | --- | --- | --- | --- |
| 20.6 ± 1.4 | 25.8 ± 1.1 | 9.9 ± 0.4 (≈ 3.2 µg/mL) | 11.6 ± 0.6 (≈ 3.75 µg/mL) | COc1cc(/C=C/C(=O)/C=C(O)/C=C/c2ccccn2)ccc1O [3 b, (1E,4Z,6E)‐5‐Hydroxy‐1‐(4‐hydroxy‐3‐methoxyphenyl)‐7‐(pyridin‐2‐yl)hepta‐1,4,6‐triene‐3‐one] | 24.6 ± 4.8 | 0.41 | 0.40 curcumin equivalent per μM | 3.1 | 22.3 ± 0.9 | 108 ± 6.7 | 91.9 ± 9.2 | 92.7 ± 5.4 | 99.7 ± 6.2 | 34.3 ± 2.7 | 1.1 ± 0.1 | 34.8 ± 1.2 | 80.8 ± 2.5 | 93.6 ± 3.1 | 100 ± 7 | 127 ± 4.9 |  |
| 10.8 ± 1.6 | 5.7 ± 0.2 | 1.27 (≈ 0.408 µg/mL) | 1.25 (≈ 0.402 µg/mL) | O=C(/C=C(O)/C=C/c1cccs1)/C=C/c1c[nH]c2ccccc12 [3 m, (1E,4Z,6E)‐5‐Hydroxy‐1‐(1H‐indol‐3‐yl)‐7‐(thiophen‐2‐yl)hepta‐1,4,6‐trien‐3‐one] | 4.7 ± 0.2 | 0.10 | 0.09 curcumin equivalent per μM | 8.6 ± 0.5 | 0.5 ± 0.3 | 318 ± 13.2 | 424 ± 28.4 | 238 ± 5.5 | 295 ± 11.1 | 6.9 | 4.4 ± 0.4 | 4.8 ± 0.3 | 247 ± 15.5 | 337 ± 22 | 344 ± 7.1 | 322 ± 9.6 |  |
| 7.3 ± 0.3 | 17.7 ± 3 | 1.1 ± 0.2 (≈ 0.411 µg/mL) | 1.4 ± 0.2 (≈ 0.523 µg/mL) | COc1cc(/C=C/C(=O)/C=C(O)/C=C/c2cccc3cnccc23)ccc1O [3 e, (1E,4Z,6E)‐5‐Hydroxy‐1‐(4‐hydroxy‐3‐methoxyphenyl)‐7‐(isoquinolin‐5‐yl)hepta‐1,4,6‐triene‐3‐one] | 4.7 ± 0.2 | 0.21 | 0.20 curcumin equivalent per μM | 16.2 ± 0.6 | 6.9 ± 0.3 | 103 ± 5.1 | 96.7 ± 4.3 | 92.8 ± 11.9 | 72.7 ± 5.1 | 1.3 ± 0.5 | 5.2 ± 0.2 | 10.7 ± 1.6 | 80.6 ± 4.8 | 67.6 ± 5.1 | 96.3 ± 4.3 | 120 ± 4.4 | change of intracellular ROS in words (Caco‐2 [7]): significantly decreased ROS production |
| 1.3 ± 0.3 | 9.2 ± 0.5 |  |  | COc1cccc2c1C(=O)c1c(O)c3c(c(O)c1C2=O)C[C@@](O)(C(=O)CO)C[C@@H]3O[C@H]1C[C@H](N)[C@H](O)[C@H](C)O1 [Dox, doxorubicin, reference compound] | 1.8 ± 0.1 |  |  | 3.4 ± 0.4 | 13 ± 0.5 | 100 ± 4.1 | 119 ± 4.2 | 121 ± 9.4 | 112 ± 3.9 | 4.8 ± 0.1 | 4.1 ± 0.1 | 2.7 ± 0.1 | 116 ± 1.7 | 126 ± 1.8 | 108 ± 6.2 | 125 ± 5.1 | change of intracellular ROS in words (HepG2 [6]; HepG2, vs untreated control, 10 and 1 μM): significant increase in ROS generation; change of intracellular ROS in words (Caco‐2 [7]): significant increase in ROS generation; change of intracellular ROS in words (CHO‐K1): significant increase in ROS generation; change of intracellular ROS in words (HT‐29 [12]; HT‐29, vs untreated control, 10 and 1 μM): significant increase in ROS generation; change of intracellular ROS in words (EA.hy926 [14]; EA.hy926, vs untreated control, 10 and 1 μM): significant increase in ROS generation |
